Test results as given in ChEMBL document CHEMBL4359813, “Synthesis and antimycobacterial activity of imidazo[1,2-b][1,2,4,5]tetrazines” (2019).
Converted amounts (≈) assume the structure as drawn. The source made the active and inactive calls. The calls are words filed in the database; no cut-off is given here.

How the values were obtained:
[1] = test system: Mycolicibacterium smegmatis; assay: Antimycobacterial activity against Mycobacterium smegmatis atR10 assessed as decrease in drug resistance development at 10 nmol/disc after 2 to 3 days by paper disc method; format: functional, organism-based
Procedure, shortened: (§1)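 Mutant M. smegmatis strains were grown in Middlebrook 7H9/OADC/Tween/glycerol to OD600 1.2. Cultures were diluted 1:9:10 (culture:water:M290) and overlaid on M290 agar. Commercial or impregnated paper discs were applied and plates incubated 2–3 days at 37 °C. Inhibition halos were measured to 1 mm, run in triplicate, mean ± SD.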

[2] = test system: Mycolicibacterium smegmatis; assay: Antimycobacterial activity against Mycobacterium smegmatis atR17 assessed as decrease in drug resistance at 10 nmol/disc after 2 to 3 days by paper disc method; format: functional, organism-based; procedure, shortened: as §1
[3] = test system: Mycolicibacterium smegmatis MC2 155; assay: Inhibition of STPK in Mycobacterium smegmatis MC2 155 expressing aminoglycoside phophotransferase-8 assessed as growth inhibition at 50 nmol/disk after 18 hrs in presence of kanamycin by paper disk method
[4] = test system: Mycolicibacterium smegmatis MC2 155; assay: Inhibition of STPK in Mycobacterium smegmatis MC2 155 expressing aminoglycoside phophotransferase-8 assessed as growth inhibition at 5 nmol/disk after 18 hrs in presence of kanamycin by paper disk method
[5] = test system: Mycobacterium tuberculosis; assay: Antimycobacterial activity against Mycobacterium tuberculosis H37Rv in liquid medium; format: functional
Procedure, shortened: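 M. tuberculosis H37Rv; MIC determined in liquid medium on the automated Bactec MGIT 960 system.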

[6] = test system: Mycolicibacterium smegmatis; assay: Antimycobacterial activity against Mycobacterium smegmatis MC2 155 in liquid medium after 48 hrs by two-fold serial dilution method; format: functional; conditions: MC2 155, 48 h
Procedure, shortened: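 M. smegmatis mc2 155 grown overnight in Lemco-Tw broth, diluted 1:200 in fresh broth. […] Top wells could carry 4% DMSO. Incubated 48 h at 37 °C with shaking at 250 rpm. MIC is the lowest concentration with no visible growth.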

[7] = test system: Mycolicibacterium smegmatis; assay: Antimycobacterial activity against Mycobacterium smegmatis MC2 155 in solid medium by two-fold serial dilution method; format: functional
Procedure, shortened: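 M290 soybean-casein agar plates carried two-fold compound dilutions, 8–64 or 8–128 µg/ml, some with extra 20 or 25 µg/ml plates.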

[8] = test system: Mycolicibacterium smegmatis; assay: Antimycobacterial activity against Mycobacterium smegmatis atR9 in liquid medium after 48 hrs by two-fold serial dilution method; format: functional; conditions: atR9, 48 h
Procedure, shortened: (§2)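 M. smegmatis resistant mutants were isolated on M290 agar containing 3.5-4× MIC of the test compound at 30°C and resistance was reconfirmed. MIC was then run in Lemco-Tw broth (Tween-80 0.05%). An overnight culture was diluted 1:200, and two-fold serial dilutions in DMSO were added. Plates were incubated at 37°C and 250 rpm for 48 h. MIC was read as the lowest concentration with no visible growth.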

[9] = test system: Mycolicibacterium smegmatis; assay: Antimycobacterial activity against Mycobacterium smegmatis atR14 in liquid medium after 48 hrs by two-fold serial dilution method; format: functional; conditions: atR14, 48 h; procedure, shortened: as §2
[10] = test system: Mycolicibacterium smegmatis; assay: Antimycobacterial activity against Mycobacterium smegmatis atR17 in liquid medium after 48 hrs by two-fold serial dilution method; format: functional; conditions: atR17, 48 h; procedure, shortened: as §2
[11] = test system: Mycolicibacterium smegmatis; assay: Antimycobacterial activity against Mycobacterium smegmatis atR19 in liquid medium after 48 hrs by two-fold serial dilution method; format: functional; conditions: atR19, 48 h; procedure, shortened: as §2
[12] = test system: Mycolicibacterium smegmatis; assay: Antimycobacterial activity against Mycobacterium smegmatis atR1 in liquid medium after 48 hrs by two-fold serial dilution method; format: functional; conditions: atR1, 48 h; procedure, shortened: as §2
[13] = test system: Mycolicibacterium smegmatis; assay: Antimycobacterial activity against Mycobacterium smegmatis atR8 in liquid medium after 48 hrs by two-fold serial dilution method; format: functional; conditions: atR8, 48 h; procedure, shortened: as §2
[14] = test system: Mycolicibacterium smegmatis; assay: Antimycobacterial activity against Mycobacterium smegmatis atR10 in liquid medium after 48 hrs by two-fold serial dilution method; format: functional; conditions: atR10, 48 h; procedure, shortened: as §2
[15] = test system: Mycolicibacterium smegmatis; assay: Antimycobacterial activity against Mycobacterium smegmatis atR11 in liquid medium after 48 hrs by two-fold serial dilution method; format: functional; conditions: atR11, 48 h; procedure, shortened: as §2
[16] = test system: Mycolicibacterium smegmatis; assay: Antimycobacterial activity against Mycobacterium smegmatis atR33 in liquid medium after 48 hrs by two-fold serial dilution method; format: functional; conditions: atR33, 48 h; procedure, shortened: as §2
[17] = test system: Mycolicibacterium smegmatis; assay: Antimycobacterial activity against Mycobacterium smegmatis atR37 in liquid medium after 48 hrs by two-fold serial dilution method; format: functional; conditions: atR37, 48 h; procedure, shortened: as §2
[18] = test system: Mycolicibacterium smegmatis; assay: Antimycobacterial activity against Mycobacterium smegmatis atR40 in liquid medium after 48 hrs by two-fold serial dilution method; format: functional; conditions: atR40, 48 h; procedure, shortened: as §2
[19] = test system: Mycolicibacterium smegmatis; assay: Antimycobacterial activity against Mycobacterium smegmatis atR2 in liquid medium after 48 hrs by two-fold serial dilution method; format: functional; conditions: atR2, 48 h; procedure, shortened: as §2
[20] = test system: Mycolicibacterium smegmatis; assay: Antimycobacterial activity against Mycobacterium smegmatis atR1 assessed as decrease in drug resistance development at 40 nmol/disc after 2 to 3 days by paper disc method; format: functional, organism-based; procedure, shortened: as §1
[21] = test system: Mycolicibacterium smegmatis; assay: Antimycobacterial activity against Mycobacterium smegmatis atR2 assessed as decrease in drug resistance development at 40 nmol/disc after 2 to 3 days by paper disc method; format: functional, organism-based; procedure, shortened: as §1
[22] = test system: Mycolicibacterium smegmatis; assay: Antimycobacterial activity against Mycobacterium smegmatis atR11 assessed as decrease in drug resistance development at 40 nmol/disc after 2 to 3 days by paper disc method; format: functional, organism-based; procedure, shortened: as §1
[23] = test system: Mycolicibacterium smegmatis; assay: Antimycobacterial activity against Mycobacterium smegmatis atR8 assessed as decrease in drug resistance development at 40 nmol/disc after 2 to 3 days by paper disc method; format: functional, organism-based
Procedure, shortened: (§3)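 Drug-resistant M. smegmatis mc2 155 mutants, isolated on M290 agar with 3.5-4× MIC of compound and resistance re-confirmed, grown in Middlebrook 7H9 (OADC, 0.1% Tween-80, 0.4% glycerol) to OD600 1.2. Diluted 1:9:10 culture:water:M290 and poured as top layer on M290 agar. Impregnated paper discs applied; 37 °C for 2–3 days. Halos measured to nearest 1 mm; triplicates, mean ± SD versus control strain.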

[24] = test system: Mycolicibacterium smegmatis; assay: Antimycobacterial activity against Mycobacterium smegmatis atR10 assessed as decrease in drug resistance development at 40 nmol/disc after 2 to 3 days by paper disc method; format: functional, organism-based; procedure, shortened: as §1
[25] = test system: Mycolicibacterium smegmatis; assay: Antimycobacterial activity against Mycobacterium smegmatis atR14 assessed as decrease in drug resistance development at 40 nmol/disc after 2 to 3 days by paper disc method; format: functional, organism-based; procedure, shortened: as §1
[26] = test system: Mycolicibacterium smegmatis; assay: Antimycobacterial activity against Mycobacterium smegmatis atR17 assessed as decrease in drug resistance development at 40 nmol/disc after 2 to 3 days by paper disc method; format: functional, organism-based; procedure, shortened: as §1
[27] = test system: Mycolicibacterium smegmatis; assay: Antimycobacterial activity against Mycobacterium smegmatis atR19 assessed as decrease in drug resistance development at 40 nmol/disc after 2 to 3 days by paper disc method; format: functional, organism-based; procedure, shortened: as §1
[28] = test system: Mycolicibacterium smegmatis; assay: Antimycobacterial activity against Mycobacterium smegmatis atR33 assessed as decrease in drug resistance development at 40 nmol/disc after 2 to 3 days by paper disc method; format: functional, organism-based; procedure, shortened: as §1
[29] = test system: Mycolicibacterium smegmatis; assay: Antimycobacterial activity against Mycobacterium smegmatis atR37 assessed as decrease in drug resistance development at 40 nmol/disc after 2 to 3 days by paper disc method; format: functional, organism-based; procedure, shortened: as §3
[30] = test system: Mycolicibacterium smegmatis; assay: Antimycobacterial activity against Mycobacterium smegmatis atR40 assessed as decrease in drug resistance development at 40 nmol/disc after 2 to 3 days by paper disc method; format: functional, organism-based; procedure, shortened: as §3
[31] = test system: Mycolicibacterium smegmatis; assay: Antimycobacterial activity against Mycobacterium smegmatis atR1 assessed as decrease in drug resistance development at 300 nmol/disc after 2 to 3 days by paper disc method; format: functional, organism-based; procedure, shortened: as §1
[32] = test system: Mycolicibacterium smegmatis; assay: Antimycobacterial activity against Mycobacterium smegmatis atR2 assessed as decrease in drug resistance development at 300 nmol/disc after 2 to 3 days by paper disc method; format: functional, organism-based; procedure, shortened: as §1
[33] = test system: Mycolicibacterium smegmatis; assay: Antimycobacterial activity against Mycobacterium smegmatis atR11 assessed as decrease in drug resistance development at 300 nmol/disc after 2 to 3 days by paper disc method; format: functional, organism-based; procedure, shortened: as §1
[34] = test system: Mycolicibacterium smegmatis; assay: Antimycobacterial activity against Mycobacterium smegmatis atR8 assessed as decrease in drug resistance development at 300 nmol/disc after 2 to 3 days by paper disc method; format: functional, organism-based; procedure, shortened: as §3
[35] = test system: Mycolicibacterium smegmatis; assay: Antimycobacterial activity against Mycobacterium smegmatis atR10 assessed as decrease in drug resistance development at 300 nmol/disc after 2 to 3 days by paper disc method; format: functional, organism-based; procedure, shortened: as §1
[36] = test system: Mycolicibacterium smegmatis; assay: Antimycobacterial activity against Mycobacterium smegmatis atR14 assessed as decrease in drug resistance development at 300 nmol/disc after 2 to 3 days by paper disc method; format: functional, organism-based; procedure, shortened: as §1
[37] = test system: Mycolicibacterium smegmatis; assay: Antimycobacterial activity against Mycobacterium smegmatis atR17 assessed as decrease in drug resistance development at 300 nmol/disc after 2 to 3 days by paper disc method; format: functional, organism-based; procedure, shortened: as §1
[38] = test system: Mycolicibacterium smegmatis; assay: Antimycobacterial activity against Mycobacterium smegmatis atR19 assessed as decrease in drug resistance development at 300 nmol/disc after 2 to 3 days by paper disc method; format: functional, organism-based; procedure, shortened: as §1
[39] = test system: Mycolicibacterium smegmatis; assay: Antimycobacterial activity against Mycobacterium smegmatis atR33 assessed as decrease in drug resistance development at 300 nmol/disc after 2 to 3 days by paper disc method; format: functional, organism-based; procedure, shortened: as §1
[40] = test system: Mycolicibacterium smegmatis; assay: Antimycobacterial activity against Mycobacterium smegmatis atR37 assessed as decrease in drug resistance development at 300 nmol/disc after 2 to 3 days by paper disc method; format: functional, organism-based; procedure, shortened: as §3
[41] = test system: Mycolicibacterium smegmatis; assay: Antimycobacterial activity against Mycobacterium smegmatis atR40 assessed as decrease in drug resistance development at 300 nmol/disc after 2 to 3 days by paper disc method; format: functional, organism-based; procedure, shortened: as §3

Row | SMILES | inhibition zone (IZ) [3] | inhibition zone (IZ) [4] | MIC [5] | MIC [6] | MIC [7] | MIC [8] | MIC [9] | MIC [10] | MIC [11] | MIC [12] | MIC [13] | MIC [14] | MIC [15] | MIC [16] | MIC [17] | MIC [18] | MIC [19] | further results
1 | O=C1c2c(O)ccc(O)c2C(=O)c2c(NCCNCCO)ccc(NCCNCCO)c21 |  |  |  |  |  |  |  |  |  |  |  |  |  |  |  |  |  | Activity [1]: inactive; Activity [2]: inactive
2 | CCCCCCCNc1nnc2ncc(Sc3ccccc3)n2n1 | 12 mm |  |  |  |  |  |  |  |  |  |  |  |  |  |  |  |  | 
3 | Cc1cc(C)n(-c2nnc3ncc(Sc4ccccc4)n3n2)n1 |  | 11.5 mm | 3.1 µM (≈ 1 µg/mL) | 99 µM (≈ 32 µg/mL) | 61.8 µM (≈ 20 µg/mL) | > 64 µg/mL | > 64 µg/mL | > 64 µg/mL | > 64 µg/mL | > 64 µg/mL | > 64 µg/mL | > 64 µg/mL | > 64 µg/mL | > 64 µg/mL | > 64 µg/mL | > 64 µg/mL | > 64 µg/mL | Activity [20]: inactive; Activity [21]: inactive; Activity [22]: inactive; Activity [23]: inactive; Activity [24]: inactive; Activity [25]: inactive; Activity [26]: inactive; Activity [27]: inactive; Activity [28]: inactive; Activity [29]: inactive; Activity [30]: inactive
4 | CCC(CCCO)Sc1cnc2nnc(-n3nc(C)cc3C)nn12 (centres undefined) |  | 9.3 mm |  |  |  |  |  |  |  |  |  |  |  |  |  |  |  | 
5 | Cc1cc(C)n(-c2nnc3ncc(SC(C)C)n3n2)n1 | 13.3 mm |  | 3.5 µM (≈ 1.01 µg/mL) | 221 µM (≈ 64 µg/mL) | 221 µM (≈ 64 µg/mL) | 256 µg/mL (≈ 885 µM) | 256 µg/mL (≈ 885 µM) | 256 µg/mL (≈ 885 µM) | 256 µg/mL (≈ 885 µM) | 512 µg/mL (≈ 1770 µM) | 512 µg/mL (≈ 1770 µM) | 512 µg/mL (≈ 1770 µM) | 512 µg/mL (≈ 1770 µM) | 512 µg/mL (≈ 1770 µM) | 512 µg/mL (≈ 1770 µM) | 512 µg/mL (≈ 1770 µM) | 1020 µg/mL (≈ 3540 µM) | Activity [31]: inactive; Activity [32]: inactive; Activity [33]: inactive; Activity [34]: inactive; Activity [35]: inactive; Activity [36]: inactive; Activity [37]: inactive; Activity [38]: inactive; Activity [39]: inactive; Activity [40]: inactive; Activity [41]: inactive
6 | Cc1cc(C)n(-c2nnc3nc(-c4ccccc4)c(SC(C)C)n3n2)n1 |  | 11 mm |  |  |  |  |  |  |  |  |  |  |  |  |  |  |  | 
